What was measured:
[1] = test system: Human immunodeficiency virus 1; assay: Antiviral activity against Human immunodeficiency virus 1 NL4.3 infected human CEM cells expressing GFP at 21.20 uM measured up to 8 days postinfection by p24 antigen capture ELISA; assay type: functional; details: Human immunodeficiency virus 1, NL4.3, CCRF-CEM, 192 h
Summary of the method: (§1)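 CD4+ T-lymphoblastoid CEM-GFP cells were infected with HIV-1 NL4-3 at MOI 0.05, following the lab's published protocol. Cells were then exposed to each compound at a concentration found non-cytotoxic by MTT and kept up to 8 days post infection. Virus was read out by p24 antigen-capture ELISA. IC50 is the concentration giving 50% protection of cells from virus (n = 3).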

[2] = test system: Human immunodeficiency virus 1; assay: Antiviral activity against Human immunodeficiency virus 1 NL4.3 infected human CEM cells expressing GFP measured up to 8 days postinfection by p24 antigen capture ELISA; assay type: functional, organism-based; details: Human immunodeficiency virus 1, NL4.3, CCRF-CEM, 192 h; summary of the method: as §1
[3] = test system: Human immunodeficiency virus 1; assay: Antiviral activity against Human immunodeficiency virus 1 NL4.3 infected human CEM cells expressing GFP at 27.42 uM measured up to 8 days postinfection by p24 antigen capture ELISA; assay type: functional; details: Human immunodeficiency virus 1, NL4.3, CCRF-CEM, 192 h; summary of the method: as §1
[4] = Cytotoxicity against human CEM cells expressing GFP after 48 to 72 hrs by MTT assay; assay type: cell-based; details: CEM cells expressing GFP (CCRF-CEM)
Summary of the method: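 MTT cell-viability kit used per the manufacturer's protocol. CEM-GFP cells were seeded at 2 × 10⁴ cells/well and given compound at a range of concentrations, with untreated wells as controls. Formazan was solubilized and read at 540 nm. CC50 is the concentration reducing cell proliferation by 50% (n = 3).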

[5] = Therapeutic index, ratio of CC50 for human CEM cells expressing GFP to IC50 for Human immunodeficiency virus 1 NL4.3; assay type: cell-based, CCRF-CEM; details: read-out: Ratio CC50/IC50
[6] = test system: Human immunodeficiency virus 1; assay: Antiviral activity against Human immunodeficiency virus 1 NL4.3 infected human CEM cells expressing GFP at 35.17 uM measured day 8 on post infection by p24 antigen capture ELISA; assay type: functional; details: Human immunodeficiency virus 1, NL4.3, CCRF-CEM, 192 h; summary of the method: as §1
[7] = test system: Human immunodeficiency virus 1; assay: Antiviral activity against Human immunodeficiency virus 1 NL4.3 infected human CEM cells expressing GFP at 30.56 uM measured up to 8 days postinfection by p24 antigen capture ELISA; assay type: functional; details: Human immunodeficiency virus 1, NL4.3, CCRF-CEM, 192 h; summary of the method: as §1
[8] = test system: Human immunodeficiency virus 1; assay: Antiviral activity against Human immunodeficiency virus 1 NL4.3 infected human CEM cells expressing GFP at 43.29 uM measured up to 8 days postinfection by p24 antigen capture ELISA; assay type: functional; details: Human immunodeficiency virus 1, NL4.3, CCRF-CEM, 192 h; summary of the method: as §1
[9] = test system: Human immunodeficiency virus 1; assay: Antiviral activity against Human immunodeficiency virus 1 NL4.3 infected human CEM cells expressing GFP at 14.98 uM measured up to 8 days postinfection by p24 antigen capture ELISA; assay type: functional; details: Human immunodeficiency virus 1, NL4.3, CCRF-CEM, 192 h; summary of the method: as §1
[10] = test system: Human immunodeficiency virus 1; assay: Antiviral activity against Human immunodeficiency virus 1 NL4.3 infected human CEM cells expressing GFP at 8.41 uM measured up to 8 days postinfection by p24 antigen capture ELISA; assay type: functional; details: Human immunodeficiency virus 1, NL4.3, CCRF-CEM, 192 h; summary of the method: as §1
[11] = test system: Human immunodeficiency virus 1; assay: Antiviral activity against Human immunodeficiency virus 1 NL4.3 infected human CEM cells expressing GFP at 1.84 uM measured up to 8 days postinfection by p24 antigen capture ELISA; assay type: functional; details: Human immunodeficiency virus 1, NL4.3, CCRF-CEM, 192 h; summary of the method: as §1
[12] = test system: Human immunodeficiency virus 1; assay: Antiviral activity against Human immunodeficiency virus 1 NL4.3 infected human CEM cells expressing GFP at 1.68 uM measured up to 8 days postinfection by p24 antigen capture ELISA; assay type: functional; details: Human immunodeficiency virus 1, NL4.3, CCRF-CEM, 192 h; summary of the method: as §1
[13] = test system: Human immunodeficiency virus 1; assay: Antiviral activity against Human immunodeficiency virus 1 NL4.3 infected human CEM cells expressing GFP at 65.93 uM measured up to 8 days postinfection by p24 antigen capture ELISA; assay type: functional; details: Human immunodeficiency virus 1, NL4.3, CCRF-CEM, 192 h; summary of the method: as §1
[14] = test system: Human immunodeficiency virus 1; assay: Antiviral activity against Human immunodeficiency virus 1 NL4.3 infected human CEM cells expressing GFP at 59.80 uM measured up to 8 days postinfection by p24 antigen capture ELISA; assay type: functional; details: Human immunodeficiency virus 1, NL4.3, CCRF-CEM, 192 h; summary of the method: as §1
[15] = test system: Human immunodeficiency virus 1; assay: Antiviral activity against Human immunodeficiency virus 1 NL4.3 infected human CEM cells expressing GFP at 12.30 uM measured up to 8 days postinfection by p24 antigen capture ELISA; assay type: functional; details: Human immunodeficiency virus 1, NL4.3, CCRF-CEM, 192 h; summary of the method: as §1
[16] = test system: Human immunodeficiency virus 1; assay: Antiviral activity against Human immunodeficiency virus 1 NL4.3 infected human CEM cells expressing GFP at 18.58 uM measured up to 8 days postinfection by p24 antigen capture ELISA; assay type: functional; details: Human immunodeficiency virus 1, NL4.3, CCRF-CEM, 192 h; summary of the method: as §1
[17] = test system: Human immunodeficiency virus 1; assay: Antiviral activity against Human immunodeficiency virus 1 NL4.3 infected human CEM cells expressing GFP at 19.60 uM measured up to 8 days postinfection by p24 antigen capture ELISA; assay type: functional; details: Human immunodeficiency virus 1, NL4.3, CCRF-CEM, 192 h; summary of the method: as §1
[18] = test system: Human immunodeficiency virus 1; assay: Antiviral activity against Human immunodeficiency virus 1 NL4.3 infected human CEM cells expressing GFP at 1.59 uM measured up to 8 days postinfection by p24 antigen capture ELISA; assay type: functional; details: Human immunodeficiency virus 1, NL4.3, CCRF-CEM, 192 h; summary of the method: as §1
[19] = test system: Human immunodeficiency virus 1; assay: Antiviral activity against Human immunodeficiency virus 1 NL4.3 infected human CEM cells expressing GFP at 23.36 uM measured up to 8 days postinfection by p24 antigen capture ELISA; assay type: functional; details: Human immunodeficiency virus 1, NL4.3, CCRF-CEM, 192 h; summary of the method: as §1
[20] = test system: Human immunodeficiency virus 1; assay: Antiviral activity against Human immunodeficiency virus 1 NL4.3 infected human CEM cells expressing GFP at 22.30 uM measured up to 8 days postinfection by p24 antigen capture ELISA; assay type: functional; details: Human immunodeficiency virus 1, NL4.3, CCRF-CEM, 192 h; summary of the method: as §1
[21] = test system: Human immunodeficiency virus 1; assay: Antiviral activity against Human immunodeficiency virus 1 NL4.3 infected human CEM cells expressing GFP at 16.73 uM measured up to 8 days postinfection by p24 antigen capture ELISA; assay type: functional; details: Human immunodeficiency virus 1, NL4.3, CCRF-CEM, 192 h; summary of the method: as §1
[22] = test system: Human immunodeficiency virus 1; assay: Antiviral activity against Human immunodeficiency virus 1 NL4.3 infected human CEM cells expressing GFP at 31.12 uM measured up to 8 days postinfection by p24 antigen capture ELISA; assay type: functional; details: Human immunodeficiency virus 1, NL4.3, CCRF-CEM, 192 h; summary of the method: as §1
[23] = Solubility of the compound; assay type: physicochemical
[24] = test system: Human immunodeficiency virus 1; assay: Antiviral activity against Human immunodeficiency virus 1 NL4.3 infected human CEM cells expressing GFP at 24.48 uM measured up to 8 days postinfection by p24 antigen capture ELISA; assay type: functional; details: Human immunodeficiency virus 1, NL4.3, CCRF-CEM, 192 h; summary of the method: as §1
[25] = test system: Human immunodeficiency virus 1; assay: Antiviral activity against Human immunodeficiency virus 1 NL4.3 infected human CEM cells expressing GFP at […] uM measured up to 8 days postinfection by p24 antigen capture ELISA; assay type: functional; details: Human immunodeficiency virus 1, NL4.3, CCRF-CEM, 192 h
[26] = test system: Human immunodeficiency virus 1; assay: Antiviral activity against Human immunodeficiency virus 1 NL4.3 infected human CEM cells expressing GFP at 20.20 uM measured up to 8 days postinfection by p24 antigen capture ELISA; assay type: functional; details: Human immunodeficiency virus 1, NL4.3, CCRF-CEM, 192 h; summary of the method: as §1
[27] = test system: Human immunodeficiency virus 1; assay: Antiviral activity against Human immunodeficiency virus 1 NL4.3 infected human CEM cells expressing GFP at 23.51 uM measured up to 8 days postinfection by p24 antigen capture ELISA; assay type: functional; details: Human immunodeficiency virus 1, NL4.3, CCRF-CEM, 192 h; summary of the method: as §1
[28] = test system: Human immunodeficiency virus 1; assay: Antiviral activity against Human immunodeficiency virus 1 NL4.3 infected human CEM cells expressing GFP at 4.98 uM measured up to 8 days postinfection by p24 antigen capture ELISA; assay type: functional; details: Human immunodeficiency virus 1, NL4.3, CCRF-CEM, 192 h
Summary of the method: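 Human CD4+ T-cell line CEM-GFP infected with HIV-1 NL4.3 at MOI 0.05, then incubated with compound at a non-cytotoxic concentration (chosen from a prior MTT viability assay in CEM-GFP) for up to 8 days post-infection. Protection is read by p24 antigen capture ELISA, n = 3.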

IC50 [2] [µM]	SMILES	CC50 [4] [µM]	selectivity ratio [5]	other results
	C=CCOc1cc(OCCC=C(C)C)c2ccccc2n1			inhibition at 21.2 µM [1]: 16%
11.6	C#CCOc1c(CC#C)c(O)nc2ccccc12	147	12.7	inhibition at 27.42 µM [3]: 92.4%
19.3	C#CCOc1cc(O)nc2ccccc12	103	5.3	inhibition at 35.17 µM [6]: 65.1%
8.95	CC(C)=CCOc1cc(O)nc2ccccc12	77.4	8.64	inhibition at 30.56 µM [7]: 95.5%
3.89	CC(C)CCOc1cc(O)nc2ccccc12	115	29.5	inhibition at 43.29 µM [8]: 76.7%
	C#CCOc1cc(OCC=C(C)C)nc2ccccc12			inhibition at 14.98 µM [9]: 2.56%
2.35	CC(C)=CCC1(CC=C(C)C)C(=O)Nc2ccccc2C1=O	62.6	26.6	inhibition at 8.41 µM [10]: 96%
	C=CCOc1cc(OCCC(C)C)c2ccccc2n1			inhibition at 1.84 µM [11]: 23%
	CC(C)=CCOc1cc(OCCC(C)C)c2ccccc2n1			inhibition at 1.68 µM [12]: 31.2%
34.4	CCCCOc1c(CCCC)c(O)nc2ccccc12	192	5.56	inhibition at 65.93 µM [13]: 81%
34.9	CC(C)CCOc1c(CCC(C)C)c(O)nc2ccccc12	160	4.59	inhibition at 59.8 µM [14]: 88.6%
	CC(C)=CCCOc1cc(OCCC=C(C)C)c2ccccc2n1			inhibition at 12.3 µM [15]: 32.7%
	C#CCOc1cc(OCCC(C)C)nc2ccccc12			inhibition at 18.58 µM [16]: 56.4%
	C#CCOc1cc(OCCCC)nc2ccccc12			inhibition at 19.6 µM [17]: 56.4%
	CC(C)=CCCOc1cc(OCCC(C)C)c2ccccc2n1			inhibition at 1.59 µM [18]: 15%
	CC(C)CCOc1cc(OCc2ccccc2)nc2ccccc12			inhibition at 23.36 µM [19]: 47%
	C=CCOc1cc(OCC=C(C)C)c2ccccc2n1			inhibition at 22.3 µM [20]: 35%
	C#CCOc1cc(OCC=C)nc2ccccc12			inhibition at 16.73 µM [21]: 16.1%
	C=CCC1(CC=C)C(=O)Nc2ccccc2C1=O			inhibition at 31.12 µM [22]: 44.3%
	CCCCC1(CCCC)C(=O)Nc2ccccc2C1=O			solubility [23]: Insoluble
	CC(C)Oc1c(C(C)C)c(O)nc2ccccc12			solubility [23]: Insoluble
	CCCCCCCCOc1cc(OCCCCCCCC)c2ccccc2n1			solubility [23]: Insoluble
16.7	CCCC1(CCC)C(=O)Nc2ccccc2C1=O	113	6.78	inhibition at 24.48 µM [24]: 74.7%
3.23	CC(C)=CCCC1(CCC=C(C)C)C(=O)Nc2ccccc2C1=O	67.4	20.9	inhibition at 12.3 µM [15]: 82%
8.76	CC(C)=CCCOc1c(CCC=C(C)C)c(O)nc2ccccc12	103	11.8	inhibition at 23.07 µM [25]: 68.3%
3.8	CC(C)=CCOc1c(CC=C(C)C)c(O)nc2ccccc12	71.2	18.7	inhibition at 20.2 µM [26]: 87.5%
2.99	C=CC(C)(C)C1(CC=C(C)C)C(=O)Nc2ccccc2C1=O (stereo not given) [BUCHAPINE]	55.9	18.7	inhibition at 23.51 µM [27]: 80.1%

SMILES	IC50 [2] [µM]	CC50 [4] [µM]	selectivity ratio [5]	other results
Cc1cn([C@H]2C[C@H](N=[N+]=[N-])[C@@H](CO)O2)c(=O)[nH]c1=O [ZIDOVUDINE]	1.04			inhibition at 4.98 µM [28]: 89.8%

From ChEMBL document CHEMBL1156233, “Synthesis and anti-HIV activity of alkylated quinoline 2,4-diols” (Bioorg Med Chem, 2010)
